Tests used:
Assay type in all cases: functional, cell-based
P388 = assay: Cytotoxicity against mouse P388 cells by MTT assay
In short: (§1)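 MTT read-out on HL-60 and P-388 cell lines, with adriamycin as the positive control. IC50 values are means of three independent experiments.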

A549 = assay: Cytotoxicity against human A549 cells by SRB assay
In short: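 SRB staining assay on A-549 cells, run alongside an adriamycin positive control. IC50 values are means of three independent experiments.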

HL-60 = assay: Cytotoxicity against human HL60 cells by MTT assay; in short: as §1

| Compound | IC50 (P388) | IC50 (A549) | IC50 (HL-60) |
| --- | --- | --- | --- |
| COc1cc2oc3c(OC)c(-c4ccc(O)c(CC=C(C)C)c4)cc(OC)c3c2cc1O [PRENYLCANDIDUSIN C] | 75.7 µM | 12.3 µM | 10.1 µM |
| COc1cc(-c2ccc(O)cc2)c(OC)c(O)c1-c1cc(O)c(O)c(CC=C(C)C)c1 [PRENYLTERPHENYLLIN C] | 86.2 µM | > 100 µM | 28.2 µM |
| COc1c(-c2ccc(O)c(CC=C(C)C)c2)cc(OC)c2c1oc1cc(O)c(O)cc12 [PRENYLCANDIDUSIN A] | 16.5 µM | 53.2 µM | 11.8 µM |
| COc1cc(-c2ccc(O)cc2)c(OC)c(O)c1-c1ccc(O)cc1 [TERPHENYLLIN] | 17.8 µM | 12.2 µM | 11 µM |
| COc1cc(-c2ccc(O)c(CC=C(C)C)c2)c(OC)c(O)c1-c1ccc(O)cc1 [PRENYLTERPHENYLLIN B] | 12.6 µM | > 100 µM | 38.6 µM |
| COc1cc(-c2ccccc2)c(OC)c(O)c1-c1ccc(O)c(O)c1 | 2.7 µM | 40.7 µM | 9.89 µM |
| COc1cc(-c2ccc(O)cc2)c(OC)c(O)c1-c1ccc(O)c(CC=C(C)C)c1 [PRENYLTERPHENYLLIN] | 1.99 µM | 3.62 µM | 2.75 µM |
| COc1ccc(-c2cc(OC)c3c(oc4cc(O)c(O)cc43)c2OC)cc1 [CANDIDUSIN C] | 96.9 µM | 83.6 µM | 16.5 µM |
| COc1cc(-c2ccc(O)c(CC=C(C)C)c2)c(OC)c(O)c1-c1ccc(O)c(O)c1 [PRENYLTERPHENYLLIN A] | 10.9 µM | 8.32 µM | 1.53 µM |
| COc1cc(-c2ccc(O)cc2)c(OC)c(O)c1-c1ccc(O)c(O)c1 | 28.1 µM | 34.7 µM | 9.86 µM |
| COc1cc(-c2ccc(O)c(O)c2)c(OC)c(O)c1-c1ccc(O)c(O)c1 | 9.13 µM | 14.3 µM | 11 µM |
| COc1cc2oc3c(OC)c(-c4ccc(O)c(CC=C(C)C)c4)cc(OC)c3c2cc1OC [PRENYLCANDIDUSIN B] | 1.57 µM | 8.61 µM | 76.7 µM |
| COc1c(-c2ccc(O)cc2)cc(OC)c2c1oc1cc(O)c(O)cc12 [CANDIDUSIN A] | 46.8 µM | 19.3 µM | 77.6 µM |

From ChEMBL document CHEMBL1795281, “Prenylated Polyhydroxy-p-terphenyls from Aspergillus taichungensis ZHN-7-07” (J Nat Prod, 2011)
